These results are taken from ChEMBL document CHEMBL3994580, “A novel class of α-glucosidase and HMG-CoA reductase inhibitors from Ganoderma leucocontextum and the anti-diabetic properties of ganomycin I in KK-Ay mice” (Eur J Med Chem, 2017).

Structures are written as SMILES. Calls of active or inactive are those of the source. The rule behind the calls is not given here.

The subject of series [1] is Mus musculus. As to the kind of experiment: Hypolipidemic activity in KK-Ay diabetic mouse model assessed as reduction in serum NEFA level at 1 to 5 mg/kg/day administered via oral gavage once daily for 21 days. It is filed as functional, organism-based. Put shortly:
(§1)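 Male KK-Ay mice (8 weeks old) on high-fat diet with water ad libitum, dosed by gavage once daily for 21 days (1 or 5 mg/kg test; rosiglitazone 10 mg/kg); female C57BL/6J mice as normal controls. Blood collected at study end. Serum lipids, insulin and glucose measured per cited method. ISI calculated from fasting blood glucose and fasting insulin. Mean ± SEM, n = 7-8.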

For series [2], the system named is Mus musculus. The series is described as follows: Antidiabetic activity in KK-Ay diabetic mouse model assessed as reduction in blood glucose level at 5 mg/kg/day administered via oral gavage once daily measured on day 19 at 30 to 60 mins post insulin challenge by insulin tolerance test. It is filed as functional, organism-based. The procedure, abridged: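 ITT on day 19 of treatment: after 4 h fasting, insulin 0.6 U·kg-1 given intraperitoneally. Glycaemia was sampled from the tail tip before and at set times after injection, and the AUC was computed. Mean ± SEM, n = 8.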

For series [3], the system named is Mus musculus. The series is described as follows: Hypolipidemic activity in KK-Ay diabetic mouse model assessed as reduction in serum triglyceride level at 1 to 5 mg/kg/day administered via oral gavage once daily for 21 days. It is filed as functional, organism-based. The procedure, abridged: as §1
Series [4] deals with Mus musculus. The series is described as follows: Antidiabetic activity in KK-Ay diabetic mouse model assessed as increase in insulin sensitivity index at 1 to 5 mg/kg/day administered via oral gavage once daily for 21 days. It is filed as functional, organism-based. Put shortly: as §1
Series [5] has as its system Mus musculus. The series is described as follows: Acute toxicity in mouse assessed as coma up to 3 g/kg, po up to 14 days. Particulars: in vivo, 336 h.
In series [6] the test system is Mus musculus. As to the kind of experiment: Acute toxicity in mouse assessed as mortality up to […], po up to 14 days. It is filed as organism-based. The following applies: in vivo, 336 h.
The nature of series [7]: Inhibition of baker's yeast alpha-glucosidase using p-nitrophenyl alpha-D-glucopyranoside as substrate preincubated for 10 mins followed by substrate addition measured for 15 mins. Also noted: species or system Saccharomyces cerevisiae. The procedure, abridged:
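Baker's yeast α-glucosidase with pNPG, read at 405 nm. Control contained phosphate buffer in place of compound, and blank contained buffer in place of enzyme.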

The test system of series [8] is Mus musculus. As to the kind of experiment: Decrease in hepatocyte hypertrophy in KK-Ay diabetic mouse model at 5 mg/kg/day administered via oral gavage once daily for 21 days by haematoxylin and eosin staining based microscopic or morphometric method. It is filed as functional, organism-based. The procedure, abridged:
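At study end, liver and abdominal white adipose tissue were fixed in 10% formaldehyde PBS (pH 7.4), paraffin-embedded, sectioned and stained with haematoxylin/eosin. Sections were assessed by microscopy or morphometry at 20×.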

Series [9] relates to Mus musculus. As to the kind of experiment: Antidiabetic activity in KK-Ay diabetic mouse model assessed as reduction in HbA1C level at 1 to 5 mg/kg/day administered via oral gavage once daily for 21 days. It is filed as functional, organism-based.
For series [10], the system named is Mus musculus. As to the kind of experiment: Acute toxicity in mouse assessed as convulsion up to […], po up to 14 days. It is filed as organism-based. Particulars: in vivo, 336 h.
The test system of series [11] is Mus musculus. The series is described as follows: Hypolipidemic activity in KK-Ay diabetic mouse model assessed as reduction in serum total cholesterol level at 1 to 5 mg/kg/day administered via oral gavage once daily for 21 days. It is filed as functional, organism-based. The procedure, abridged: as §1
Series [12] deals with Mus musculus. As to the kind of experiment: Acute toxicity in mouse assessed as effect on physical activity up to 3 g/kg, po up to 14 days. Particulars: in vivo, 336 h.
Series [13] has as its system Saccharomyces cerevisiae. The series is described as follows: Non-competitive inhibition of baker's yeast alpha-glucosidase using varying levels of p-nitrophenyl alpha-D-glucopyranoside as substrate preincubated for 10 mins followed by substrate addition measured for 15 mins by Lineweaver-Burk plot analysis. Put shortly: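 Kinetics with inhibitor at 0.3 to 1 μM against α-glucosidase. pNPG at 2, 4, 6 and 8 μM. Initial velocities measured with and without inhibitor, and inhibition type assigned from Michaelis-Menten and Lineweaver-Burk plots.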

Series [14] has as its system Mus musculus. As to the kind of experiment: Hypolipidemic activity in KK-Ay diabetic mouse model assessed as reduction in serum LDL-C level at 1 to 5 mg/kg/day administered via oral gavage once daily for 21 days. It is filed as functional, organism-based. The procedure, abridged: as §1
Series [15] has as its system Mus musculus. As to the kind of experiment: Toxicity in KK-Ay diabetic mouse model assessed as decrease in body weight at 1 to 5 mg/kg/day administered via oral gavage once daily measured every 3 days post two weeks of compound treatment. The following applies: in vivo, 72 h. It is filed as organism-based. Put shortly: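 In high-fat-fed KK-Ay mice gavaged once daily for 21 days, individual body weight and cage food consumption were recorded every 3 days. Mean ± SEM, n = 8.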

The test system of series [16] is Mus musculus. As to the kind of experiment: Acute toxicity in mouse assessed as effect on sleep up to 3 g/kg, po up to 14 days. Particulars: in vivo, 336 h.
The subject of series [17] is Mus musculus. The series is described as follows: Antidiabetic activity in KK-Ay diabetic mouse model assessed as reduction in serum insulin level at 1 to 5 mg/kg/day administered via oral gavage once daily for 21 days. It is filed as functional, organism-based. The procedure, abridged: as §1
In series [18] the target is T1, 3-hydroxy-3-methylglutaryl-coenzyme A reductase (Sus scrofa) (UniProt Q1W675).
T1 sequence (whole entry): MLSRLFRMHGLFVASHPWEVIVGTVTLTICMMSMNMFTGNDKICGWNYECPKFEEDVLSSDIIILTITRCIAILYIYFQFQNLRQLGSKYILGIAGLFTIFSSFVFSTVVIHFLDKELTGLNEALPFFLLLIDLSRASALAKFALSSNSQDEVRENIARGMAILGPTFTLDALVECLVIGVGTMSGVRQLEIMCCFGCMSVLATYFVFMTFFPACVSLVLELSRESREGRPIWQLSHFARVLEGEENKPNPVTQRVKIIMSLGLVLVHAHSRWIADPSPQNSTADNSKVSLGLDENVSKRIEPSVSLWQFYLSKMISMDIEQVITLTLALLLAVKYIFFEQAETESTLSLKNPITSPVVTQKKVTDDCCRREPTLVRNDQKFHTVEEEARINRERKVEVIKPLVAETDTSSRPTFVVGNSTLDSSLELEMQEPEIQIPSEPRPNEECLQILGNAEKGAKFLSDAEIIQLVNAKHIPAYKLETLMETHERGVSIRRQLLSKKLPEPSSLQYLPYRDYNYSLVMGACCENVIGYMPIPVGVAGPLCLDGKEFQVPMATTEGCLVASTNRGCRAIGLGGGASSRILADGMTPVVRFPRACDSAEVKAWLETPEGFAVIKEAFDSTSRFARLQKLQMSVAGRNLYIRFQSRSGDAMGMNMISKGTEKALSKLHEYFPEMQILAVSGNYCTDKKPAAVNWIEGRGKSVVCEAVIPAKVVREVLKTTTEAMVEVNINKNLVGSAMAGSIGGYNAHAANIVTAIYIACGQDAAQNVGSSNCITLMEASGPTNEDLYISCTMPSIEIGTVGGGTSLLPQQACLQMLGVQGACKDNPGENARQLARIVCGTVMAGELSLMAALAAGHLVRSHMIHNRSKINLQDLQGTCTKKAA
The series is described as follows: (§2) Inhibition of HMG-CoA reductase in pig liver microsomes using HMG-CoA as substrate preincubated for 5 mins followed by NADPH addition measured after 15 mins by colorimetric method. The procedure, abridged: (§3)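 HMG-CoA reductase activity followed by absorbance at 340 nm. Blank had potassium phosphate buffer instead of enzyme, and control had buffer instead of compound. Percent inhibition calculated from blank-corrected OD.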

The target in series [19] is T2, 3-hydroxy-3-methylglutaryl-coenzyme A reductase (Sus scrofa, UniProt Q1W675).
T2 sequence (Q1W675 whole entry): T1 sequence (whole entry)
The description is as §2. The procedure, abridged: as §3

As for `CC(C)=CCC/C(C)=C/CCC1=C[C@H](c2cc(O)ccc2O)OC1=O`, the outcome in series [1], in series [2], in series [3], in [4], in series [8] and in [9] was Active. The result in [11], in series [14] and in series [17] was Active. The Activity entry is “Non-Toxic” in series [5]; “Non-Toxic” in series [6]; “Non-Toxic” in series [10]; “Non-Toxic” in [12]; “Toxic” in series [15]; “Non-Toxic” in series [16]. Also, the figures for the IC50 in series [7] and in series [19] were 0.3 µM and 12.3 µM, respectively. In [13], the inhibition result was “Active”. Moreover, the inhibition entry in series [18] was “Dose-dependent effect”.
